The list is not random: actives were taken first. Their share in the collection is about 1.4%.
NRP1-CendR mod: modulators of CendR peptide binding to NRP-1, primary screen, biochemical, fluorescence polarization, uHTS. FAM-RPARPAR peptide binding to NRP-1. 360,000 compounds, 0.85% hits. Neuropilin-1 (Homo sapiens), O14786. inhibition, % at 25 µM;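 active means inhibition or corrected inhibition above about 18%, plus a signal ratio from 0.5 to 1.5, limit read from the data, passing the limit was not always enough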
iPSC survival up: enhancers of single-cell hiPSC survival, primary screen, ATPlite luminescence; 100% = ROCK inhibitor wells, 0% = DMSO; survival enhancement, % at 20 µM; 360,000 compounds, 0.044% hits; AID 602274, 2012; in the data active means survival enhancement above about 18%;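 further: cells exposed to compounds for 16 hours before the ATP read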
SKN-1 inh: suppressors of acrylamide-induced Pgst-4::GFP reporter in worms, primary screen, SKN-1 inhibitor project, whole organism, uHTS, GFP/RFP fluorescence ratio, strain VP596; inhibition, % at 21.8 µM; 360,000 compounds, 0.49% hits; C. elegans VP596 Pgst-4::GFP/RFP ratio, 24 h; AID 624304, 2012;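 active means interference check ratio from 0.5 to 1.5 plus GFP to RFP signal ratio inhibition reaching or exceeding a fixed threshold, cut at about 30% in these data, passing the limit was not always enough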
MT1-MMP act inh: blockers of MT1-MMP proenzyme processing, primary screen, HT1080 RFP-PRO-GFP cells, GFP/RFP fluorescence; GFP/RFP ratio change, % at 20 µM; Matrix metalloproteinase-14 (Homo sapiens), P50281; 360,000 compounds, 0.061% hits; GFP/RFP ratio fluorescence, overnight; percent of plate control window, DMSO zero;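 active means GFP/RFP ratio change of at least 30% with cell ATP level not reduced by more than half and red fluorescence within 50% of control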
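Read-out: GFP/RFP fluorescence ratio; Test system: RFP-PRO-GFP reporter HT1080 cells; Compound dosing: single-point 20 µM compound, 1% DMSO; Times: overnight compound exposure at 37 °C.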
* hit, by the source's call.

SMILES	NRP1-CendR mod	iPSC survival up	SKN-1 inh	MT1-MMP act inh
C/C(=C\C(=O)c1ccccc1)NCc1ccc(F)cc1	4.8	-1.0	33.4*	2.2
c1ccc(Nc2ncnc3c2oc2ccccc23)cc1	24.3*	-1.2	5.0	-6.6
Cc1c(C(=O)Nc2ccc(OC(F)(F)F)cc2)sc2nc3n(c(=O)c12)CCC3	43.7*	-0.5	-5.1	-0.8
Cn1c(-c2ccc(Br)o2)nc2ccccc21	-1.8	-2.3	13.9	0.1
CCOC(=O)c1c2c3c(cccc3[nH]c1=O)C(=O)c1ccccc1-2	-7.3	1.1	8.0	-9.5
CCc1ccc(C(=O)Nc2cc(S(=O)(=O)N3CCOCC3)ccc2N2CCOCC2)cc1	12.5	-2.0	10.0	-2.4
O=C(Nc1nnc(CCN2CCOCC2)s1)C1CCCCC1	37.2*	2.8	9.9	1.0
O=C(O)C1CCN(C(=O)c2csc(-c3ccc4c(c3)CCO4)n2)CC1	-0.2	0.4	-8.7	3.7
Cc1ccc2c(c1)Sc1c(ccc3ccccc13)N2	47.7*	0.8	-2.1	-3.0
COc1cccc(CNC(=O)c2ccccc2-c2ccccc2C(=O)O)c1	0.2	-0.2	8.4	-4.2
CN(CC(=O)Nc1cccc(F)c1)C(=O)Cn1c(=O)oc2ccccc21	22.6*	0.2	3.9	4.6
COc1cccc(N2CC(O)=C(c3nc4ccccc4s3)C2=N)c1	-5.5	-0.8	-2.8	10.3
O=C1C(NS(=O)(=O)c2cccs2)=C(N2CCN(c3cccc(Cl)c3)CC2)C(=O)c2ccccc21	39.5*	1.7	9.7	6.2
N#C/C(=C\c1c(N2CCOCC2)nc2ccccn2c1=O)C(=O)NC1CCS(=O)(=O)C1 (stereo not drawn)	13.6	0.1	11.8	-0.7
Cc1ccc(C)c(C(=O)Nc2c(C(N)=O)oc3ccccc23)c1	-8.7	-0.9	-23.1	3.2
COc1ccc(NC(=O)/C(C#N)=C\c2ccc(Br)o2)cc1	1.3	-0.1	5.6	-33.5
O=C1CC(c2ccccc2)c2ccccc21 (stereo not drawn)	2.4	-2.3	-2.3	0.0
CN(C)c1ccc2nc3ccc(=O)cc-3sc2c1	-9.2	0.5	85.7	5.6
O=C(OC1CCOC1=O)C1CCN(S(=O)(=O)c2c(Cl)cccc2Cl)CC1 (stereo not drawn)	20.2*	0.1	-3.5	-13.6
O=C(Oc1cncc(Cl)c1)c1ccco1	-1.3	5.5	39.2*	-5.4
OCC1OC(n2ccc3c(NO)ncnc32)C(O)C1O (stereo not drawn)	-7.5	-2.8	10.6	-28.6
CCn1cc(C(=O)OCC(=O)NCc2ccc3c(c2)OCO3)c(=O)c2ccc(C)nc21	-2.4	2.1	35.2*	2.8
COc1cc(/C=N/NC(=O)c2ccc(NC(=O)C3CC3)cc2)ccc1OC(C)=O	26.9*	0.1	3.1	9.6
C[C@H](CO)N1C[C@H](C)[C@@H](CN(C)C(=O)Nc2ccc(C(F)(F)F)cc2)Oc2c(NS(=O)(=O)c3ccccc3)cccc2C1=O	36.2*	0.1	9.6	1.3
O=C(Cn1nc(C(F)F)cc1C(F)F)NNC(=S)Nc1ccc(Cl)cc1	3.1	1.3	6.0	1.4
SMILES	NRP1-CendR mod	iPSC survival up	SKN-1 inh	MT1-MMP act inh
CCOC(=O)CSc1nc2ccccc2c(=O)n1CC1COc2ccccc2O1 (stereo not drawn)	3.4	1.5	-1.2	-6.9
Cc1nc2scc(C)n2c(=O)c1S(=O)(=O)NCCc1ccccc1	6.8	-0.6	10.5	-2.5
O=C(COC(=O)c1ccccc1NC(=O)c1ccco1)NC1CC1	2.0	1.9	7.8	0.2
N#Cc1ccc(-c2cccnc2)nc1SCC(=O)Nc1sc2c(c1C#N)CCC2	-72.3	2.0	39.0*	-71.4
Cc1ccc(S(=O)(=O)N2CC(=NN=C(N)N)C2)cc1	1.4	-0.5	7.0	4.3
COc1ccccc1-n1c(SCC(=O)N2CCCC2)nnc1-c1ccccc1	21.1*	0.4	6.3	-1.7
CC(C)n1c(=O)c2ccccc2n1Cc1cn(Cc2ccccc2)nn1	8.7	0.9	-15.2	0.2
CCOc1ccc(NC(=O)CSc2nnc(COc3c(C)cccc3C)o2)cc1	24.0*	4.8	10.3	3.1
NC(=O)N/N=C/c1cccc(C(F)(F)F)c1	4.5	0.0	-0.7	-2.8
FC(F)Oc1ccc(C2N=C(c3ccccc3)NO2)cc1 (stereo not drawn)	4.4	-0.5	34.3*	-0.3
CCCOc1ccc2cc(-c3ccccn3)c(=O)oc2c1	-0.8	-4.0	44.7*	-0.5
CCc1cc(C(=O)OC)c(NC(=O)c2ccoc2C)s1	39.3*	0.3	6.1	1.1
CC(C)Oc1ccc(F)cc1-c1cc(C(=O)NCc2ccc(F)cc2)[nH]n1	27.4*	-2.7	-7.8	-2.7
O=C(Nc1ccncc1)c1cc(S(=O)(=O)N2CCOCC2)ccc1Cl	-13.7	25.6*	3.1	0.4
COc1ccc(NC(=O)NNC(=O)C(O)(c2ccccc2)c2ccccc2)cc1	28.2*	0.8	2.7	2.5
O=C(Nc1ccncc1)c1cccc(S(=O)(=O)N2CCCC2)c1	1.9	0.0	1.4	5.8
O=C(O)c1ccc(CSc2nnc(SCc3ccccc3)s2)cc1	10.8	8.9	2.0	1.8
CC1CCCN(C(=O)c2ccc3c(c2NCCO)C(=O)c2ccccc2C3=O)C1 (stereo not drawn)	18.8*	1.3	22.8	26.7
COc1ccc(CN2CCN(C(=O)c3ccc(S(=O)(=O)NCc4ccco4)cc3)CC2)cc1F	29.7*	-0.4	9.3	-12.1
c1ccc(SCc2cn(C[C@H]3CC[C@@H]([C@@H]4CC[C@H](Cn5cc(CSc6ccccc6)nn5)O4)O3)nn2)cc1	23.5*	-0.6	7.3	0.4
CCOc1cc(C(=S)N2CCOCC2)ccc1OS(=O)(=O)c1ccc(OC)cc1	29.6*	0.0	34.4	2.7
Cc1ccnc(NC(=O)c2cc3c(=O)oc4ccc(C)cc4c3s2)c1	-7.0	0.2	-7.5	0.8
Cc1ccc(NC(=S)NNC(=O)C2CC2c2ccc(C)cc2)cc1 (stereo not drawn)	-2.9	-1.0	39.9*	-1.4
CCOc1cc(NC(=O)c2ccco2)c(OCC)cc1NC(=O)CCc1ccccc1OC	10.0	-2.8	38.5*	2.2
COc1ccccc1-n1cc2ccc([N+](=O)[O-])cc2n1	0.9	0.1	4.3	-5.3
COc1cc2c(cc1OC)C(=O)C(Br)CC2 (stereo not drawn)	25.5*	-1.1	8.7	2.1
COCCN1C(=O)C(=O)/C(=C(/O)c2ccc(S(=O)(=O)N3CCOCC3)cc2)C1c1ccc(O)cc1 (stereo not drawn)	4.4	1.2	5.1	-0.9
Nc1nnc(SCC(=O)N2CCN(c3cccc(Cl)c3)CC2)n1-c1ccccc1	-13.7	8.5	38.4*	7.1
COc1cc(CN2CCN(Cc3ccc(SC)cc3)CC2)cc(OC)c1O	22.9*	-0.4	4.5	-2.6
CSc1ccc(NC(=O)NCCCN2CCN(c3ccccc3F)CC2)cc1	12.9	-2.5	33.4*	8.3
